The source of these data is ChEMBL document CHEMBL2010757, “Cholinestrase inhibitory effects of geranylated flavonoids from Paulownia tomentosa fruits” (Bioorg Med Chem, 2012).

Assay [1] addresses T1, Butyrylcholinesterase (Equus caballus, UniProt Q9N1N9). The assay is described as follows: Inhibition of equine BChE assessed as butyrylthiocholine iodide hydrolysis after 10 mins preincubation by spectrophotometry. The gist of the method:
(§1)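 Equine serum BChE (0.05 U/mL) mixed with sample in 100 mM sodium phosphate pH 8.0, held 10 min at room temperature; started with DTNB (3.3 mM) and butyrylthiocholine iodide (1 mM). 5-Thio-2-nitrobenzoate read at 412 nm, triplicate. IC50 as concentration giving 50% inhibition; kinetics by Lineweaver–Burk plots at rising substrate and inhibitor levels, Ki from Dixon plot.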

For assay [2], the target named is T2, Acetylcholinesterase (Homo sapiens, UniProt P22303). As to the kind of experiment: Inhibition of human erythrocyte AChE assessed as acetylthiocholine iodide hydrolysis after 10 mins preincubation by spectrophotometry. The gist of the method: (§2)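 Human erythrocyte AChE (0.25 U/mL) with sample in 100 mM sodium phosphate pH 8.0, 10 min room temperature preincubation; started with DTNB (3.3 mM) and acetylthiocholine iodide (1 mM). Thiolate formation read at 412 nm, triplicate. IC50 as concentration for 50% inhibition; mode by Lineweaver–Burk plots over rising substrate and inhibitor, Ki by Dixon plot.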
T2 sequence (P22303 whole entry): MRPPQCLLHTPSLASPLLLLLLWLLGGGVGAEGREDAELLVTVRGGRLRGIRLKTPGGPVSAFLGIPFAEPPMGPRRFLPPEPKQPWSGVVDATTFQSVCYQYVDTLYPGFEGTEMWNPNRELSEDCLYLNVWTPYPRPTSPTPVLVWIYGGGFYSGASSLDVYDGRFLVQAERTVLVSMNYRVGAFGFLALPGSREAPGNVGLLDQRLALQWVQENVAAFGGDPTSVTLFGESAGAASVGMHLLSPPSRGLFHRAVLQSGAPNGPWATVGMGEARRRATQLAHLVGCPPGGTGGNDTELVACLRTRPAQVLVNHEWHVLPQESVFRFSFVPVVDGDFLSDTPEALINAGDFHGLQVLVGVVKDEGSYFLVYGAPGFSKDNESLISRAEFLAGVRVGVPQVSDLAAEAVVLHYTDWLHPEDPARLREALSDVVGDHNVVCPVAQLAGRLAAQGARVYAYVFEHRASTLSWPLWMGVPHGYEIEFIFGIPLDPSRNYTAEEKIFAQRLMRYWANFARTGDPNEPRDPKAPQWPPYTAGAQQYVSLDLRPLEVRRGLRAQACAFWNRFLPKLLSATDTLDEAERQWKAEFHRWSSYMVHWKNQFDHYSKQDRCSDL

Assay [3] has as its target T2, Acetylcholinesterase. The assay is described as follows: Mixed type inhibition of human erythrocyte AChE using acetylthiocholine iodide as substrate by Lineweaver-Burk double-reciprocal-plot and dixon plot analysis. The gist of the method: as §2
Assay [4] deals with T2, Acetylcholinesterase. The assay is described as follows: Reversible inhibition of human erythrocyte AChE using assessed as acetylthiocholine iodide hydrolysis by spectrophotometry. The note with it: TDE = time-dependent effect. The gist of the method:
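hAChE (0.25 U/mL) with 1 mM acetylthiocholine in 100 mM sodium phosphate pH 8.0 at 37 °C, read continuously by spectrophotometer for 300 s. Reversibility from initial velocity versus enzyme amount at several inhibitor levels. Enzyme preincubated with inhibitor 0–60 min in 10 min steps; residual velocity (v/v0) followed; progress curves at one inhibitor level fitted by nonlinear regression.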

In assay [5] the target is T1, Butyrylcholinesterase. As to the kind of experiment: Mixed type inhibition of equine BChE using butyrylthiocholine iodide as substrate by Lineweaver-Burk double-reciprocal-plot and dixon plot analysis. A digest of the protocol: as §1
Assay [6] concerns the target T2, Acetylcholinesterase. The assay is described as follows: Binding affinity to human erythrocyte AChE assessed as fluorescence quenching by microplate reader. The gist of the method: (§3)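 hAChE at 5 U/mL in 100 mM sodium phosphate pH 8.0 titrated with successive inhibitor additions. Excitation 276 nm, emission 300–400 nm, slits 2.0 nm, at 18 and 37 °C; triplicate means. Affinity constant KA and n from log[(F0−F)/F] = logKA + n log[Q] for static quenching.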

Assay [7] addresses T2, Acetylcholinesterase. The assay is described as follows: Binding affinity to human erythrocyte AChE. A digest of the protocol: as §3
Assay [8] concerns the target T2, Acetylcholinesterase. The assay is described as follows: Ratio of eriodictyol IC50 to compound IC50 for human erythrocyte AChE.

SMILES strings stand for the structures.

T1 sequence (Q9N1N9 whole entry): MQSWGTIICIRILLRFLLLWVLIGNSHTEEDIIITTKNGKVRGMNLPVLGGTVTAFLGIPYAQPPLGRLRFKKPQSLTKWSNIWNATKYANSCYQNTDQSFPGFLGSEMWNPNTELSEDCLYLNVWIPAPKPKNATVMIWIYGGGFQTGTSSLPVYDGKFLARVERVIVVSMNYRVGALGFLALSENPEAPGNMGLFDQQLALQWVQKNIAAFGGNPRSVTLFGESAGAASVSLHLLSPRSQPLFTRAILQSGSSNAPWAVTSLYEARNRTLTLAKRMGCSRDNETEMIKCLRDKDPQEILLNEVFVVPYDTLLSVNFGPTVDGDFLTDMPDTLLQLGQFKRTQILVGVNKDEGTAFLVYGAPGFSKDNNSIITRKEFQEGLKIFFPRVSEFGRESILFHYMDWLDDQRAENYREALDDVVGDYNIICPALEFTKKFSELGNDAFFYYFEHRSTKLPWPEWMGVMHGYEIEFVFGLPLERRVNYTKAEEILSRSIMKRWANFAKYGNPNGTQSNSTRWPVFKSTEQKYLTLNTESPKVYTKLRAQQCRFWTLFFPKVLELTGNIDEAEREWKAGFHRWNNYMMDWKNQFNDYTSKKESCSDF

In general, IC50 refers to the point on the concentration scale where inhibition reaches its midpoint. What is called Ki is a measure of affinity in units of concentration, obtained from inhibition or displacement. With `COc1c(O)cc(C2CC(=O)c3c(cc(O)c(C/C=C(\C)CCC=C(C)C)c3O)O2)cc1O` (configuration not stated), the figures for the IC50 on Butyrylcholinesterase [1] and at Acetylcholinesterase [2] were 6.4 µM and 22.9 µM, respectively. Besides, the inhibition result at Acetylcholinesterase [2] is “Dose-dependent effect”; at Acetylcholinesterase [4], “tde”. Also, the Ki worked out at 30.1 µM at Acetylcholinesterase [3] and 7.6 µM at Butyrylcholinesterase [5].
For `O=C1C[C@@H](c2ccc(O)cc2)Oc2cc(O)cc(O)c21` [NARINGENIN], the IC50 amounted to 1490 µM on Butyrylcholinesterase [1] and 2040 µM on Acetylcholinesterase [2].
Turning to `O=C1C[C@@H](c2ccc(O)c(O)c2)Oc2cc(O)cc(O)c21` [ERIODICTYOL], the IC50 on Butyrylcholinesterase [1] worked out at 1120 µM; at Acetylcholinesterase [2] it was 1660 µM.
For the compound `COc1ccc([C@H]2Oc3cc(O)c(C/C=C(\C)CCC=C(C)C)c(O)c3C(=O)[C@@H]2O)cc1O`, at Acetylcholinesterase [6], the KSV was determined as 0.0285 ×10⁵ L/M. For the same compound, the IC50 at Butyrylcholinesterase [1] was 12.7 µM; at Acetylcholinesterase [2], 31.9 µM. In addition, the figures for the inhibition entry at Acetylcholinesterase [2] and on Acetylcholinesterase [4] were “Dose-dependent effect” and “tde”, respectively. The Ki at Acetylcholinesterase [3] was found to be 34.3 µM; on Butyrylcholinesterase [5] it was 18.7 µM. On Acetylcholinesterase [7], the Ka turned out to be 2.7 ×10³ L/M.
Turning to `CNC(=O)Oc1ccc2c(c1)[C@]1(C)CCN(C)[C@@H]1N2C` [PHYSOSTIGMINE], the IC50 at Butyrylcholinesterase [1] came out at 3.7 µM.
Turning to `COc1cc(C2CC(=O)c3c(cc(O)c(C/C=C(\C)CCC=C(C)C)c3O)O2)cc(OC)c1O` (configuration not stated), the IC50 at Butyrylcholinesterase [1] came out at 80 µM; at Acetylcholinesterase [2], 316 µM. The same compound registered a Ki at Butyrylcholinesterase [5] of 75.2 µM.
As to `CC(C)=CCC/C(C)=C/Cc1c(O)cc2c(c1O)C(=O)C[C@@H](c1ccc(O)cc1)O2` [BONANNIONE A], the results for the IC50 at Butyrylcholinesterase [1] and on Acetylcholinesterase [2] were 20.6 µM and 91.5 µM, respectively. Besides, the figures for the inhibition entry at Acetylcholinesterase [2] and on Acetylcholinesterase [4] were “Dose-dependent effect” and “tde”, respectively. The Ki was 120 µM on Acetylcholinesterase [3] and 22.2 µM on Butyrylcholinesterase [5].
For the compound `COc1ccc([C@@H]2CC(=O)c3c(cc(O)c(C/C=C(\C)CCC=C(C)C)c3O)O2)cc1O`, the KSV at Acetylcholinesterase [6] was found to be 0.0103 ×10⁵ L/M. The half-inhibitory concentration (IC50) at Butyrylcholinesterase [1] came to 25.6 µM; on Acetylcholinesterase [2], 92.4 µM. In addition, the results for the inhibition entry on Acetylcholinesterase [2] and at Acetylcholinesterase [4] were “Dose-dependent effect” and “tde”, respectively. Besides, the Ki at Acetylcholinesterase [3] came out at 94.5 µM; on Butyrylcholinesterase [5] it was 23.5 µM. On Acetylcholinesterase [7], this compound yielded a Ka of 0.924 ×10³ L/M.
As to `CC(C)=CCC/C(C)=C/Cc1c(O)cc2c(c1O)C(=O)C[C@@H](c1ccc(O)c(O)c1)O2` [NYMPHAEOL A], the KSV at Acetylcholinesterase [6] is 0.0577 ×10⁵ L/M. Moreover, the IC50 was 1.4 µM at Butyrylcholinesterase [1] and 7.2 µM at Acetylcholinesterase [2]. The values for the inhibition entry on Acetylcholinesterase [2] and at Acetylcholinesterase [4] were “Dose-dependent effect” and “tde”, respectively. In addition, the Ki on Acetylcholinesterase [3] came out at 8.4 µM; at Butyrylcholinesterase [5], 1.2 µM. For the same compound, at Acetylcholinesterase [8], the Ratio IC50 was 200. For the same compound, on Acetylcholinesterase [7], the Ka is 5.49 ×10³ L/M.
In the case of `COc1cc([C@H]2Oc3cc(O)c(C/C=C(\C)CCC=C(C)C)c(O)c3C(=O)[C@@H]2O)ccc1O`, the IC50 on Butyrylcholinesterase [1] was 11.2 µM; at Acetylcholinesterase [2] it was 48.5 µM. The figures for the inhibition result at Acetylcholinesterase [2] and at Acetylcholinesterase [4] were “Dose-dependent effect” and “tde”, respectively. In addition, the Ki on Acetylcholinesterase [3] is 68.2 µM; at Butyrylcholinesterase [5] it was 18.2 µM.
For `COc1ccc([C@@H]2CC(=O)c3c(O)cc(O)cc3O2)cc1O` [HESPERETIN], the IC50 on Butyrylcholinesterase [1] amounted to 1770 µM; on Acetylcholinesterase [2] it was 2480 µM.
For `COc1cc([C@@H]2CC(=O)c3c(cc(O)c(C/C=C(\C)CCC=C(C)C)c3O)O2)ccc1O`, the values for the IC50 on Butyrylcholinesterase [1] and on Acetylcholinesterase [2] were 24.5 µM and 109 µM, respectively. Further, the results for the inhibition result at Acetylcholinesterase [2] and at Acetylcholinesterase [4] were “Dose-dependent effect” and “tde”, respectively. For the same compound, the figures for the Ki at Acetylcholinesterase [3] and on Butyrylcholinesterase [5] were 150 µM and 23.6 µM, respectively.
With `COc1c(O)cc(C2Oc3cc(O)c(C/C=C(\C)CCC=C(C)C)c(O)c3C(=O)[C@@H]2O)cc1O` (some centres not stated), the KSV at Acetylcholinesterase [6] was 0.0369 ×10⁵ L/M. The IC50 at Butyrylcholinesterase [1] was 3.8 µM; at Acetylcholinesterase [2], 15.6 µM. Also, the inhibition result at Acetylcholinesterase [2] is “Dose-dependent effect”; on Acetylcholinesterase [4], “tde”. Besides, the figures for the Ki on Acetylcholinesterase [3] and at Butyrylcholinesterase [5] were 16.9 µM and 4.5 µM, respectively. The Ka at Acetylcholinesterase [7] was determined as 4.54 ×10³ L/M.
